Bioassay records: PubChem, several laboratories
Hck Nef HTS = inhibitors of Nef-activated human Hck kinase, primary screen, biochemical, Z-Lyte FRET, 384-well, Hck-YEEI; Tyrosine-protein kinase HCK (Homo sapiens), P08631; Recombinant Hck-YEEI plus Nef, Z-Lyte FRET kinase assay; inhibition, % at 20 µM; hit rate 0.68% among 220,000;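 active means Hck-Nef kinase inhibition above about 50%, limit read from the data; inactive means inhibition below that limit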;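 further: 0% = DMSO with Hck plus Nef and 100% = Hck alone without Nef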
14-3-3 Bad PPI = inhibitors of 14-3-3 zeta/Bad binding, primary screen, biochemical, TR-FRET, bovine 14-3-3 zeta. TR-FRET 14-3-3zeta/Dy647-pBad peptide displacement, 1 h. AID 781, 2007. hit rate 0.71% among 220,000. 14-3-3 protein zeta/delta (Bos taurus), P63103. inhibition, % at 21.7 µM;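 active means inhibition above about 70%, limit read from the data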;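 further: 0% = full 14-3-3 plus peptide FRET controls and 100% = background without 14-3-3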
Target sequence (P63103 whole entry, looked up): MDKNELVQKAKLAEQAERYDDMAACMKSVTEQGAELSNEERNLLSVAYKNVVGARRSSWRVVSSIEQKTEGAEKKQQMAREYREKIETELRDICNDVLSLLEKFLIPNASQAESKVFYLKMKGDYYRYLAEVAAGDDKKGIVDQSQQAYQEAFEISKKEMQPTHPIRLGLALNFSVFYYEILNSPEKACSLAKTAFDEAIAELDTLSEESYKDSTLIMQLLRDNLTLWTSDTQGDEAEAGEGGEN
Wee1 stabilizer = Wee1 degradation inhibitors, primary screen, cell-based, HeLa, Wee1K328M-luciferase, luminescence; HeLa Luc-Wee1K328M stability; 100% = proteasome inhibitor MG132 effect; reporter increase, % at 5 µM; hit rate 1.2% among 220,000;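 active means activation above the mean of all tested compounds plus 3 SD, set per screening run, cut at about 8.8% in these data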;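 further: cells exposed to compound for 20 h before luminescence read; 0% = DMSO alone and 100% = MG132 at 30 µM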
Tb hexokinase = Trypanosoma brucei hexokinase 1 inhibitors, primary screen, biochemical, G6PDH-coupled NADH absorbance, MLSCN library. hexokinase 1 [Trypanosoma brucei]. inhibition, % at 10 µM. recombinant TbHK1, G6PDH-coupled NADH A340. hit rate 0.11% among 220,000;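 active means inhibition of 50% or more in the single-dose primary screen; inactive means inhibition below 50%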
MDM2 E3 inh = MDM2-luciferase reporter signal enhancers, primary screen, MDM2 E3 ligase inhibitor project, cell-based, luminescence, 1536-well | hit rate 0.11% among 210,000 | signal enhancement, % at 5 µM | E3 ubiquitin-protein ligase Mdm2 (Homo sapiens), Q00987 | cell-based MDM2 ubiquitination luciferase reporter, 2 h; 0 = plate control, 100 = twice control, blank-subtracted;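 active means signal enhancement of 30% or more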;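 further: luminescence tracks abundance of the self-degrading MDM2-luciferase fusion protein; higher signal means inhibition of MDM2 E3 ligase activity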
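Buffer or medium: Cells held in DMEM | Assay system: Stable mammalian line carrying autodegrading MDM2–luciferase fusion reporter | Quantity: 2000 cells/well | Times: 4 h settle plus 2 h compound, 37 °C | Doses: One concentration, 5 µM, with 0.2% DMSO | Technique: Luminescence with SteadyLite reagent, 15 min at room temperature | Benchmarks: Plate controls and plate blanks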
* = called active by the depositor; . = not tested or not shown. Only some compounds are listed: those with a hit (about 2.7% of all), similar ones and a draw of the others.

SMILES	Hck Nef HTS	14-3-3 Bad PPI	Wee1 stabilizer	Tb hexokinase	MDM2 E3 inh
Cc1ccc(N2C(=O)NC(=O)/C(=C\c3ccc(N4CCOCC4)cc3)C2=O)cc1	5	3	-3	-24	2
CNC(=O)N(C)c1ccc(C(O)(C(=O)OC)C(F)(F)F)cc1 (stereo unspecified)	10	-11	-3	-10	-11
O=C(c1ccncc1)C12CN3CN(CN(C3)C1)C2	0	85*	-3	-4	-11
O=c1c2ccccc2nc(-c2cccs2)n1-c1ccccc1	3	5	-1	-11	7
Cc1cccc(-n2c(-c3cccs3)nc3ccccc3c2=O)c1	2	71*	3	-12	-11
CCCCN1C(=O)C(C2c3ccccc3C(=O)N2Cc2ccccc2)C(=O)NC1=S (stereo unspecified)	1	36	9.9*	-2	-23
Cc1ccsc1C(=O)C1CCCN(Cc2ccc(-n3cccn3)cc2)C1 (stereo unspecified)	14	-15	1	-11	4
CCCC(=O)NC(Oc1ccc(Cl)cc1Cl)C(Cl)(Cl)Cl (stereo unspecified)	2	88*	-1	1	2
Cc1cccc(-n2c(O)c(C)c(=O)[nH]c2=S)c1	29	-10	0	-4	-12
CC(=O)N1CN2CN(C(C)=O)CC(C(=O)c3ccccc3)(C2)C1	4	3	-1	-1	-14
CCCC(=O)NC(Oc1ccccc1Cl)C(Cl)(Cl)Cl (stereo unspecified)	1	77*	-3	6	-14
CCn1cc(C(=O)N2CCOCC2)c2ccccc21	12	-1	0	10	-13
O=[N+]([O-])/C=C1/NCCN1Cc1ccc(Cl)nc1	0	-8	6	-28	-6
CC(NC1=NCCS1)c1ccccc1 (stereo unspecified)	20	-12	-2	-4	-4
Cc1ccc(/C=C2\C(=O)NC(=S)N(c3ccc(F)cc3)C2=O)s1	99*	-12	-2	40	4
C=C1C(=O)O[C@@H]2C[C@@H](C)[C@@H]3C=CC(=O)[C@@]3(C)[C@@H](O)[C@H]12	18	-4	.	-13	53*
Cc1ccc2ccccc2c1NC(=O)CNC1CCCCC1	-1	15	10*	4	-5
Fc1ccc2c(c1)nnn2C1CCN(Cc2nnnn2C2CCCCC2)CC1	0	80*	-2	7	-9
Cc1ccc(S(=O)(=O)N2CCCCC2)cc1NC(=O)CN1CC=C(c2ccccc2)CC1	0	-1	9.2*	0	-16
C=CCn1c(=O)c(C=Nc2c(OC)cccc2[N+](=O)[O-])c(O)n(CCCC)c1=O	5	4	-3	-11	27
CCOC(=O)c1cc(CC)sc1/N=C/c1c(O)[nH]c(=S)[nH]c1=O	4	9	2	0	-1
O=c1[nH]c(=O)n(C2CCCCC2)c(O)c1/C=C/C=Nc1ccccc1	27	-7	-2	-18	.
c1ccc2c(CN3CCN(C4CCCCC4)CC3)c[nH]c2c1	0	-11	11*	-3	-7
COc1ccc(-c2nn(CCC#N)cc2C(=O)Nc2ccccc2Br)cc1[N+](=O)[O-]	30	1	4	-2	.
C[C@@H]1C[C@H]2OC(=O)C3(CO3)[C@H]2[C@H](O)[C@]2(C)C(=O)C3OC3[C@@H]12 (stereo partly specified)	29	-2	.	-10	-7
Cc1nc2cc(F)ccc2n1C1CCN(Cc2nnnn2CCc2ccccc2)CC1	3	80*	0	-12	-15
Cc1ccc(N2C(=O)NC(=O)/C(=C\c3ccc([N+](=O)[O-])o3)C2=O)cc1	50*	47	-1	7	-10
CCCC(=O)NC(Oc1ccc(OC)cc1)C(Cl)(Cl)Cl (stereo unspecified)	4	-11	0	3	-2
